We go through one molecule from ChEMBL document CHEMBL1687700, “Discovery of an Orally Efficacious Imidazo[5,1-f][1,2,4]triazine Dual Inhibitor of IGF-1R and IR” (ACS Med Chem Lett, 2010).

By bioavailability is commonly meant dose-corrected exposure relative to a reference, in per cent. Broadly, the clearance is the rate of elimination divided by the concentration. For orientation: Cmax means the highest concentration seen after dosing. Broadly, the AUC is concentration integrated over time.

Data set [1] is described as follows: Plasma protein binding in mouse. The class given is ADME, cell-free. The following applies: read-out: PPB (converted). A digest of the protocol:
(§1)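 Plasma protein binding determined by ultracentrifugation in mouse, rat and human plasma; percent bound reported.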

For data set [2], the system named is Mus musculus. The experiment in a line: Inhibition of human IGF1R phosphorylation in human GEO cells xenografted in CD-1 nu/nu mouse at 10 mg/kg, po administered as single dose in 40% Trappsol after 16 hrs. The note with it: CD-1, GEO. In kind it is functional. A digest of the protocol: (§2)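 GEO xenograft mice given a single 10 mg/kg oral dose; tumors and plasma sampled over time; tumor pIGF-1R and pIR content expressed as percentage of vehicle-treated controls alongside plasma drug level; means ± SD.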

Data set [3] is described as follows: Plasma concentration in human GEO cells xenografted CD-1 nu/nu mouse at 10 mg/kg, po administered as single dose in 40% Trappsol after 16 hrs. In kind it is ADME, organism-based. Also noted: dose 10 mg/kg, route oral. A digest of the protocol: as §2
For orientation: In xenograft studies the graft and the host belong to different species.

Data set [4] is described as follows: Volume of distribution at steady state in rhesus monkey at 5 mg/kg, iv administered as single dose. The following applies: in vivo, read-out: Vdss. The arrangement: dose 5 mg/kg, route intravenous. In kind it is ADME, organism-based, Macaca mulatta. In short, it runs like this: (§3)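 Single 5 mg/kg iv dose used to derive clearance and Vss; median values reported per species (female rat, male rhesus monkey).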

Data set [5] in a line: Oral bioavailability in rhesus monkey at 30 mg/kg administered as single dose. In kind it is ADME, organism-based, Macaca mulatta. The following applies: in vivo. In short, it runs like this:
(§4)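 Rhesus monkey (male), single oral dose of the HCl salt in 40% w/v hydroxypropyl-β-cyclodextrin vehicle; median PK parameters reported; bioavailability referenced to a 5 mg/kg iv dose.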

The nature of data set [6]: Antitumor activity against human GEO cells xenografted in CD-1 nu/nu mouse assessed as tumor growth inhibition at 5 mg/kg, po bid administered for 14 days. In kind it is functional. The following applies: 336 h, read-out: TGI. A digest of the protocol: (§5)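 Nude mouse xenografts dosed orally (HCl salt in 40% w/v hydroxypropyl-β-cyclodextrin) once or twice daily for 14 days; tumor volume expressed as percentage of initial volume, mean ± SE; body weight monitored.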

Data set [7] can be described thus: Antitumor activity against human GEO cells xenografted in CD-1 nu/nu mouse assessed as tumor growth inhibition at 20 mg/kg, po administered once daily for 14 days. The class given is functional. The note with it: 336 h, read-out: TGI. In short, it runs like this: as §5
The nature of data set [8]: Clearance in rhesus monkey at 5 mg/kg, iv administered as single dose. In kind it is ADME, organism-based, Macaca mulatta. The arrangement: dose 5 mg/kg, route intravenous. The note with it: in vivo. A digest of the protocol: as §3
The nature of data set [9]: Oral bioavailability in CD-1 mouse at 25 mg/kg administered as single dose. The class given is ADME, organism-based. The note with it: in vivo.
Data set [10] in a line: Plasma protein binding in rat. The class given is ADME, cell-free. The following applies: read-out: PPB (converted). A digest of the protocol: as §1
Data set [11] deals with Mus musculus. The experiment in a line: Inhibition of human IGF1R phosphorylation in human GEO cells xenografted in CD-1 nu/nu mouse at 10 mg/kg, po bid administered for 14 days. The following applies: CD-1, GEO, 336 h. The class given is functional. A digest of the protocol: (§6)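 GEO xenografts dosed orally for 14 days (qd or bid); tumors removed after last dose, up to 24 h, for pIGF-1R and pIR content relative to vehicle controls; means ± SE.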

Data set [12] concerns Mus musculus. The experiment in a line: Inhibition of IR phosphorylation in human GEO cells xenografted in CD-1 nu/nu mouse at 5 mg/kg, po bid administered for 14 days. In kind it is functional. The following applies: CD-1, GEO, 336 h. A digest of the protocol: as §6
The subject of data set [13] is Mus musculus. The experiment in a line: Inhibition of human IGF1R phosphorylation in human GEO cells xenografted in CD-1 nu/nu mouse at 5 mg/kg, po bid administered for 14 days. The note with it: CD-1, GEO, 336 h. In kind it is functional. A digest of the protocol:
as §6

The nature of data set [14]: Cmax in CD-1 mouse at 25 mg/kg, po administered as single dose. The class given is ADME, organism-based. The note with it: in vivo. The arrangement: dose 25 mg/kg, route oral.
Data set [15] is described as follows: AUC in rhesus monkey at 30 mg/kg, po administered as single dose. The class given is ADME, organism-based, Macaca mulatta. The arrangement: dose 30 mg/kg, route oral. The note with it: plasma. A digest of the protocol:
as §4

Data set [16] has as its system Mus musculus. The data set is described as follows: Inhibition of human IGF1R phosphorylation in human GEO cells xenografted in CD-1 nu/nu mouse at 10 mg/kg, po administered as single dose in 40% Trappsol upto 8 hrs. In kind it is functional. The following applies: CD-1, GEO. A digest of the protocol:
as §2

The nature of data set [17]: Plasma concentration in human GEO cells xenografted CD-1 nu/nu mouse at 10 mg/kg, po administered as single dose in 40% Trappsol upto 8 hrs. Also noted: dose 10 mg/kg, route oral. In kind it is ADME, organism-based. In short, it runs like this:
as §2

Data set [18] is described as follows: Antitumor activity against human GEO cells xenografted in CD-1 nu/nu mouse assessed as tumor growth inhibition at 10 mg/kg, po bid administered for 14 days. The class given is functional. The following applies: 336 h, read-out: TGI. In short, it runs like this:
as §5

In data set [19] the test system is Mus musculus. The data set is described as follows: Inhibition of IR phosphorylation in human GEO cells xenografted in CD-1 nu/nu mouse at 10 mg/kg, po administered as single dose in 40% Trappsol. The note with it: CD-1, GEO. In kind it is functional. A digest of the protocol:
as §2

Data set [20] in a line: AUC in CD-1 mouse at 25 mg/kg, po administered as single dose. In kind it is ADME, organism-based. The arrangement: dose 25 mg/kg, route oral. The note with it: plasma. A digest of the protocol:
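Single oral dose of 25 mg/kg, given as the HCl salt in 40% w/v hydroxypropyl-β-cyclodextrin, to female mice. Plasma exposure is reported as AUC (ng h/mL), with median values given. CL and Vss come from a separate 5 mg/kg iv dose.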

The test system of data set [21] is NIH3T3. The experiment in a line: Antitumor activity against mouse NIH/3T3 cells xenografted in CD-1 nu/nu mouse assessed as tumor growth inhibition at 10 mg/kg, po bid administered for 14 days. The class given is functional. The following applies: NIH3T3, 336 h.
A short description of data set [22]: Plasma protein binding in human. In kind it is ADME, cell-free. The following applies: read-out: PPB (converted). A digest of the protocol: as §1
Data set [23] in a line: Cmax in rhesus monkey at 30 mg/kg, po administered as single dose. In kind it is ADME, organism-based, Macaca mulatta. The arrangement: dose 30 mg/kg, route oral. The note with it: in vivo. In short, it runs like this:
as §4

Data set [24] deals with Mus musculus. The experiment in a line: Inhibition of human IGF1R phosphorylation in human GEO cells xenografted in CD-1 nu/nu mouse at 20 mg/kg, po administered once daily for 14 days. In kind it is functional. The note with it: CD-1, GEO, 336 h. A digest of the protocol:
as §6

Take `C[C@]1(O)C[C@@H](c2nc(-c3ccc4ccc(-c5ccccc5)nc4c3F)c3c(N)ncnn32)C1.Cl`: the fraction unbound in data set [1] is 0.015; in data set [10], 0.034; in [22], 0.027. The inhibition in vivo at 10 mg/kg was 50% in [2]; more than 70% in data set [11]; more than 70% in data set [16]; 91% in data set [18]; 50% in data set [19]; 100% in data set [21]. In [3], this molecule showed a concentration at 16 h of 0.38 µM. The Vd in [4] was determined as 0.55 L/kg. Besides, the values for the bioavailability in [5] and in data set [9] were 97% and 100%, respectively. Moreover, the values for the inhibition in vivo at 5 mg/kg in [6], in data set [12] and in data set [13] were 31%, 40% and 40%, respectively. In addition, the inhibition in vivo at 20 mg/kg was 85% in data set [7] and more than 70% in [24]. This molecule also registered a clearance in [8] of 0.9 L/h/kg. The Cmax was 35.2 µM in [14] and 10.8 µM in [23]. Also, the AUC in [15] was found to be 31.4 µg·h/mL; in [20], 240 µg·h/mL. Also, the concentration at 8 h in data set [17] was more than 4 µM.
